Experimental data from ChEMBL document CHEMBL5705890, “Antitumor activity of an allosteric inhibitor of centromere-associated protein-E” (Proc Natl Acad Sci U S A, 2010).

What was measured:
NCI-H1299 = assay: Antitumor activity against human NCI-H1299 cells in xenograft model assessed as difference between median time to endpoint time of treated versus control group at 62.5 mg/kg; format: functional
MES-SA [1] = assay: Anticancer activity against human MES-SA cells assessed as cell doubling measured for 72 hrs by DAPI staining based analysis; format: functional
SF-295 = assay: Anticancer activity against human SF-295 cells assessed as cell doubling measured for 72 hrs by DAPI staining based analysis; format: functional
NCI-H716 = assay: Anticancer activity against human NCI-H716 cells assessed as cell doubling measured for 72 hrs by DAPI staining based analysis; format: functional
C3A = assay: Anticancer activity against human C3A cells assessed as cell growth inhibition measured after 72 hrs by DAPI staining based analysis; format: functional
Method in brief: (§1)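 Cells were seeded, and DNA content at 24 h after seeding (T0) was read by imaging of fixed, DAPI-stained cells. Cells were then exposed to a range of drug concentrations for a further 72 h (T72) and DNA content was read again. T72 values were normalized to T0, and GI50 was taken from curve fits as the concentration giving 50% growth inhibition relative to T0 and Ymax.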

SK-NEP-1 = assay: Anticancer activity against human SK-NEP-1 cells assessed as cell doubling measured for 72 hrs by DAPI staining based analysis; format: functional
RXF 393 = assay: Anticancer activity against human RXF 393 cells assessed as cell growth inhibition measured after 72 hrs by DAPI staining based analysis; format: functional
NCI/ADR-RES = assay: Anticancer activity against human NCI/ADR-RES cells assessed as cell doubling measured for 72 hrs by DAPI staining based analysis; format: functional
TK-10 = assay: Anticancer activity against human TK-10 cells assessed as cell doubling measured for 72 hrs by DAPI staining based analysis; format: functional
UACC-257 = assay: Anticancer activity against human UACC-257 cells assessed as cell doubling measured for 72 hrs by DAPI staining based analysis; format: functional
RPMI-8226 = assay: Anticancer activity against human RPMI-8226 cells assessed as cell growth inhibition measured after 72 hrs by DAPI staining based analysis; format: functional
BHT-101 = assay: Anticancer activity against human BHT-101 cells assessed as cell growth inhibition measured after 72 hrs by DAPI staining based analysis; format: functional; method in brief: as §1
SF-539 = assay: Anticancer activity against human SF-539 cells assessed as cell growth inhibition measured after 72 hrs by DAPI staining based analysis; format: functional
[2] = Anticancer activity against human NL-SCLC3 cells assessed as cell growth inhibition measured after 72 hrs by DAPI staining based analysis; format: functional
DBTRG-05MG = assay: Anticancer activity against human DBTRG-05MG cells assessed as cell growth inhibition measured after 72 hrs by DAPI staining based analysis; format: functional
Method in brief: (§2)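 Cells seeded, DAPI-stained DNA content of fixed cells read by imaging 24 h after seeding (T0), and again after a further 72 h exposure to a range of drug concentrations (T72). T72 values were normalized to T0. Curve fits gave the concentration producing 50% growth inhibition relative to T0 and Ymax (GI50).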

SCC-4 = assay: Anticancer activity against human SCC-4 cells assessed as cell doubling measured for 72 hrs by DAPI staining based analysis; format: functional
[3] = target: Centromere-associated protein E (Homo sapiens, UniProt Q02224); assay: Uncompetitive binding affinity to C-terminal 6-his-tagged CENP-E (2 to 340 residues)(unknown origin) expressed in Escherichia coli BL21(DE3) assessed as apparent inhibition constant in presence of ATP; conditions: read-out: Ki(app)
Centromere-associated protein E, sequence (Q02224 whole entry, the tested form may be a part): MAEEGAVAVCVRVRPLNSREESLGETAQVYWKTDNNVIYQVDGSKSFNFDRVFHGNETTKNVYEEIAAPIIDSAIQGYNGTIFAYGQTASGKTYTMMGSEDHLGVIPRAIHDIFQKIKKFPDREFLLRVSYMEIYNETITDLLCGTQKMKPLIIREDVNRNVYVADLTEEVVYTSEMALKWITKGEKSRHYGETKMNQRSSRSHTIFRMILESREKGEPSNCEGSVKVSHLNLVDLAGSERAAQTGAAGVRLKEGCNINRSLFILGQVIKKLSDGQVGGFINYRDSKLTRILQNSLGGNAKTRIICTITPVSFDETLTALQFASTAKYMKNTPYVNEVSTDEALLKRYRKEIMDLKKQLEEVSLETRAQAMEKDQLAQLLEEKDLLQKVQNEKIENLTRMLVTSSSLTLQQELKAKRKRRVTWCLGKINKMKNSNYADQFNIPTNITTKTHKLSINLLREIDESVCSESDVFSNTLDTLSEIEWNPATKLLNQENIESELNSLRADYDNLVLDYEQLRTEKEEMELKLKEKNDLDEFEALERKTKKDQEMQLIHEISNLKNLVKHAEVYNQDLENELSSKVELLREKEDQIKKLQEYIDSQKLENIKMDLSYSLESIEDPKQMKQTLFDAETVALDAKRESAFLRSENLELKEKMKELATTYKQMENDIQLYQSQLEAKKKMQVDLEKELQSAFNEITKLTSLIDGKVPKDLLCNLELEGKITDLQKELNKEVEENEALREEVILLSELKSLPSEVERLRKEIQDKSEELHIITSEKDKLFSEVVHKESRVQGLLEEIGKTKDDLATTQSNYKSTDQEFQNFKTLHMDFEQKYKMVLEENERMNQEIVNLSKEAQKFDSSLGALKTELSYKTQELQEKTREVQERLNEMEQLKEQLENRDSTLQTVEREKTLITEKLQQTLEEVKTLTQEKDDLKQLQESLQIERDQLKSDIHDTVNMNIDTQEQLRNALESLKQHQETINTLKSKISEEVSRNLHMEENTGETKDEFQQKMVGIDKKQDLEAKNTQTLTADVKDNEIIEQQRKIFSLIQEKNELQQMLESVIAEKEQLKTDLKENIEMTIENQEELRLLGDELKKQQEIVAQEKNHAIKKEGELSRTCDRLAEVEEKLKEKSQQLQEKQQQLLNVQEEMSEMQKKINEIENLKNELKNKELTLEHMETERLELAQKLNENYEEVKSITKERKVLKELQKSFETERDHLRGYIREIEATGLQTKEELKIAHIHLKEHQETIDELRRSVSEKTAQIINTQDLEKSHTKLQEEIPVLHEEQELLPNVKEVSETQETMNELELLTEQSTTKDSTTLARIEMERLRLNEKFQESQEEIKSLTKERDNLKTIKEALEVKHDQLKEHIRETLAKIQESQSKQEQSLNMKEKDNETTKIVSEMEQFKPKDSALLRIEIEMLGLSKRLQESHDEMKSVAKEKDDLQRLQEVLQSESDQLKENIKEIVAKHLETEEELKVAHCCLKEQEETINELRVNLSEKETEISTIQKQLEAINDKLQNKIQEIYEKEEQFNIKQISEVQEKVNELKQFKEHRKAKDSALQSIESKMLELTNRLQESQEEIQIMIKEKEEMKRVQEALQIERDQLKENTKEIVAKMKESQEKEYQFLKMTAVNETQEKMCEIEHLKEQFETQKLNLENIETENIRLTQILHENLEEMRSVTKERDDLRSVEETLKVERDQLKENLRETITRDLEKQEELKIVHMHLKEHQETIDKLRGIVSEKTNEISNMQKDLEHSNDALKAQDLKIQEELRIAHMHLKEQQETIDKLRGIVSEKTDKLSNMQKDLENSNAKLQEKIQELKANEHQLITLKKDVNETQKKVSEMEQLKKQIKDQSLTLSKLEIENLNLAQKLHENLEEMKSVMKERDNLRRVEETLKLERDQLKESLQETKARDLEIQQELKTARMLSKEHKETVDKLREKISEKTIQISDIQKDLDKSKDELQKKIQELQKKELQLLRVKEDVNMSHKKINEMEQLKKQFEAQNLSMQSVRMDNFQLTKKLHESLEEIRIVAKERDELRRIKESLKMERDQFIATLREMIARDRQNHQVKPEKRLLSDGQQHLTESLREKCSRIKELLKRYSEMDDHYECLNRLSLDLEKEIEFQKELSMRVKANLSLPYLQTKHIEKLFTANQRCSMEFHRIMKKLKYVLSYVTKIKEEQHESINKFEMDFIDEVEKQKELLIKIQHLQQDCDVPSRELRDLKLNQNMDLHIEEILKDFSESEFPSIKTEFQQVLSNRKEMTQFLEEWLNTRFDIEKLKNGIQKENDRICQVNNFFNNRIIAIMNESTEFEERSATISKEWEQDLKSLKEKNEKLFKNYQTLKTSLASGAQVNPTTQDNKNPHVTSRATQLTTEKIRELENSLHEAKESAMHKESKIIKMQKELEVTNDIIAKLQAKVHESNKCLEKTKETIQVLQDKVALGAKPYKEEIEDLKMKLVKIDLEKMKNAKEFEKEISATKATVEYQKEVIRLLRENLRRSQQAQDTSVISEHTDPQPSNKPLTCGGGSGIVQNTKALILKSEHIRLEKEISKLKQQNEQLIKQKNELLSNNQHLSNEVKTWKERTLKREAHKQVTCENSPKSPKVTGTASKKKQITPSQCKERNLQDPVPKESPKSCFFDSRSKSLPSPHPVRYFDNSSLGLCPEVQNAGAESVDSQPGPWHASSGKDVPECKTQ

NCI-H460 = assay: Anticancer activity against human NCI-H460 cells assessed as cell growth inhibition measured after 72 hrs by DAPI staining based analysis; format: functional
639-V = assay: Anticancer activity against human 639-V cells assessed as cell doubling measured for 72 hrs by DAPI staining based analysis; format: functional
MDA-MB-175-VII = assay: Anticancer activity against human MDA-MB-175-VII cells assessed as cell growth inhibition measured after 72 hrs by DAPI staining based analysis; format: functional
HEC-1-A = assay: Anticancer activity against human HEC-1-A cells assessed as cell growth inhibition measured after 72 hrs by DAPI staining based analysis; format: functional
MDA-MB-453 = assay: Anticancer activity against human MDA-MB-453 cells assessed as cell doubling measured for 72 hrs by DAPI staining based analysis; format: functional
SW1990 = assay: Anticancer activity against human SW1990 cells assessed as cell growth inhibition measured after 72 hrs by DAPI staining based analysis; format: functional
G-402 = assay: Anticancer activity against human G-402 cells assessed as cell growth inhibition measured after 72 hrs by DAPI staining based analysis; format: functional; method in brief: as §2
[4] = Anticancer activity against human C32TG cells assessed as cell doubling measured for 72 hrs by DAPI staining based analysis; format: functional
[5] = Anticancer activity against human C4-1 cells assessed as cell doubling measured for 72 hrs by DAPI staining based analysis; format: functional
SW948 = assay: Anticancer activity against human SW948 cells assessed as cell doubling measured for 72 hrs by DAPI staining based analysis; format: functional
Caov-3 cell line = assay: Anticancer activity against human Caov-3 cells assessed as cell growth inhibition measured after 72 hrs by DAPI staining based analysis; format: functional; method in brief: as §2
SCC-15 = assay: Anticancer activity against human SCC-15 cells assessed as cell doubling measured for 72 hrs by DAPI staining based analysis; format: functional
SNU-475 = assay: Anticancer activity against human SNU-475 cells assessed as cell doubling measured for 72 hrs by DAPI staining based analysis; format: functional
MES-SA [6] = assay: Anticancer activity against human MES-SA cells assessed as cell growth inhibition measured after 72 hrs by DAPI staining based analysis; format: functional
SCC-25 = assay: Anticancer activity against human SCC-25 cells assessed as cell growth inhibition measured after 72 hrs by DAPI staining based analysis; format: functional
D283 Med = assay: Anticancer activity against human D283 Med cells assessed as cell growth inhibition measured after 72 hrs by DAPI staining based analysis; format: functional; method in brief: as §2
HCC1143 = assay: Anticancer activity against human HCC1143 cells assessed as cell doubling measured for 72 hrs by DAPI staining based analysis; format: functional
LNCaP = assay: Anticancer activity against human LNCaP cells assessed as cell growth inhibition measured after 72 hrs by DAPI staining based analysis; format: functional
NCI-H630 = assay: Anticancer activity against human NCI-H630 cells assessed as cell doubling measured for 72 hrs by DAPI staining based analysis; format: functional
G-401 = assay: Anticancer activity against human G-401 cells assessed as cell doubling measured for 72 hrs by DAPI staining based analysis; format: functional
SW-403 = assay: Anticancer activity against human SW403 cells assessed as cell doubling measured for 72 hrs by DAPI staining based analysis; format: functional
BFTC-905 = assay: Anticancer activity against human BFTC-905 cells assessed as cell growth inhibition measured after 72 hrs by DAPI staining based analysis; format: functional
Method in brief: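 Cells were seeded and, after 24 h, DNA content was read as T0. Cells were then exposed to varying drug concentrations for a further 72 h (T72). Fixed cells were DAPI-stained and DNA content measured by automated imaging. T72 values were normalized to T0. GI50 is the concentration giving 50% growth inhibition between T0 and Ymax, obtained by curve fitting.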

CC(C)Oc1ccc(C(=O)N[C@H](CNC(=O)CN(C)C)Cc2ccc(-c3cn4cccc([C@H](C)O)c4n3)cc2)cc1Cl [GSK-923295A]
Time (NCI-H1299): 3.3 days | Activity (MES-SA [1]): 3.22 | Activity (SF-295): 2.3 | Activity (NCI-H716): 1.41 | GI50 (C3A): 54 nM | Activity (SK-NEP-1): 1.74 | GI50 (RXF 393): 32 nM | Activity (NCI/ADR-RES): 2.47 | Activity (TK-10): 1.94 | Activity (UACC-257): 1.79 | GI50 (RPMI-8226): 27 nM | GI50 (BHT-101): 100 nM | GI50 (SF-539): 28 nM | GI50 [2]: 31 nM | GI50 (DBTRG-05MG): 17 nM | Activity (SCC-4): 2.44 | Ki [3]: 3.2 nM | GI50 (NCI-H460): 29 nM | Activity (639-V): 3.86 | GI50 (MDA-MB-175-VII): 23 nM | GI50 (HEC-1-A): 50 nM | Activity (MDA-MB-453): 2.26 | GI50 (SW1990): 127 nM | GI50 (G-402): 31 nM | Activity [4]: 1.21 | Activity [5]: 2.93 | Activity (SW948): 1.9 | GI50 (Caov-3 cell line): 33 nM | Activity (SCC-15): 2.38 | Activity (SNU-475): 1.8 | GI50 (MES-SA [6]): 65 nM | GI50 (SCC-25): 23 nM | GI50 (D283 Med): 28 nM | Activity (HCC1143): 1.89 | GI50 (LNCaP): 76 nM | Activity (NCI-H630): 2.04 | Activity (G-401): 4.28 | Activity (SW-403): 1.12 | GI50 (BFTC-905): 30 nM
